Assay results taken from ChEMBL document CHEMBL1144943, “New amide-bearing benzolactam-based protein kinase C modulators induce enhanced secretion of the amyloid precursor protein metabolite sAPPalpha” (J Med Chem, 2003).

Assays:
AG06848 cell line = assay: Ability to enhance […] secretion using human fibroblast AG06848 cell line at 1 uM concentration; assay type: functional; parameters: unit not given here
Outline: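 AD-patient fibroblasts (AG06848) grown to confluence (about 4–5 days), switched to serum-free DMEM for 2 h, then exposed to 1 μM compound for 3 h with DMSO (below 1%) as solvent control. sAPPα in conditioned medium measured by SDS-PAGE immunoblot with antibody 6E10, loading corrected for total cell protein. Densitometry expressed relative to DMSO-treated cells; 3–6 independent experiments.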

[1] = target: Protein kinase C alpha type (Homo sapiens, UniProt P17252); assay: Displacement of PDBU from recombinant Protein kinase C alpha with phosphatidylserine
Mus musculus [2] = species on record: Mus musculus; assay: Compound was evaluated for induction of hyperplasia after four applications at dose 10 (micro/application); 1-3; assay type: functional
Mus musculus [3] = species on record: Mus musculus; assay: Compound was evaluated for induction of hyperplasia after four applications at dose 1 (micro/application); 1-2; assay type: functional
Mus musculus [4] = species on record: Mus musculus; assay: Compound was evaluated for induction of hyperplasia after single application at dose 10 (micro/application); 1-2; assay type: functional
Mus musculus [5] = species on record: Mus musculus; assay: Compound was evaluated for induction of hyperplasia after four applications at dose 3 (micro/application); 1-2; assay type: functional
Mus musculus [6] = species on record: Mus musculus; assay: Compound was evaluated for induction of hyperplasia after single application at dose 3 (micro/application); 1-2; assay type: functional
Mus musculus [7] = species on record: Mus musculus; assay: Compound was evaluated for induction of hyperplasia after single application at dose 1 (micro/application); 1-2; assay type: functional
Mus musculus [8] = species on record: Mus musculus; assay: Compound was evaluated for induction of hyperplasia after four application at dose 100 (micro/application); assay type: functional
Mus musculus [9] = species on record: Mus musculus; assay: Compound was evaluated for induction of hyperplasia after four application at dose 10 (micro/application); assay type: functional
Mus musculus [10] = species on record: Mus musculus; assay: Compound was evaluated for induction of hyperplasia after four application at dose 3 (micro/application); assay type: functional
Mus musculus [11] = species on record: Mus musculus; assay: Compound was evaluated for induction of hyperplasia after single application at dose 3 (micro/application); assay type: functional
Mus musculus [12] = species on record: Mus musculus; assay: Compound was evaluated for induction of hyperplasia after four application at dose 30 (micro/application); assay type: functional
Mus musculus [13] = species on record: Mus musculus; assay: Compound was evaluated for induction of hyperplasia after single application at dose 10 (micro/application); assay type: functional
Mus musculus [14] = species on record: Mus musculus; assay: Compound was evaluated for induction of hyperplasia after single application at dose 100 (micro/application); assay type: functional
Mus musculus [15] = species on record: Mus musculus; assay: Compound was evaluated for induction of hyperplasia after single application at dose 300 (micro/application); assay type: functional
Mus musculus [16] = species on record: Mus musculus; assay: Compound was evaluated for induction of hyperplasia after single application at dose 30 (micro/application); assay type: functional
Mus musculus [17] = species on record: Mus musculus; assay: Compound was evaluated for induction of hyperplasia after four application at dose 300 (micro/application); assay type: functional

| Compound | Activity (AG06848 cell line) | Ki [1] | further results |
| --- | --- | --- | --- |
| CC(C)[C@H]1C(=O)N[C@H](CO)Cc2cc(NC(=O)CCCCc3ccc(CCC(F)(F)C(F)(F)C(F)(F)C(F)(F)C(F)(F)C(F)(F)F)cc3)ccc2N1C | 20 | 9.2 nM |  |
| CCCCCCCCC#Cc1ccc2c(c1)C[C@@H](CO)NC(=O)[C@H](C(C)C)N2C | 0 |  |  |
| CC(C)[C@H]1C(=O)N[C@H](CO)Cc2cc(NC(=O)CCCCc3ccc(C(F)(F)F)cc3)ccc2N1C | 30 | 12.5 nM | Epidermal thickness (Mus musculus [2]): 1; Epidermal thickness (Mus musculus [3]): 1; Epidermal thickness (Mus musculus [4]): 1; Epidermal thickness (Mus musculus [5]): 1; Epidermal thickness (Mus musculus [6]): 1; Epidermal thickness (Mus musculus [7]): 1 |
| CC(C)[C@H]1C(=O)N[C@H](CO)Cc2cc(NC(=O)/C=C/C=C/c3cc(C(F)(F)F)cc(C(F)(F)F)c3)ccc2N1C | 20 | 5.6 nM |  |
| CC(C)[C@H]1C(=O)N[C@H](CO)Cc2cc(NC(=O)/C=C/C=C/c3ccccc3)ccc2N1C | 20 | 15.8 nM |  |
| CC(C)[C@H]1C(=O)N[C@H](CO)Cc2cc(NC(=O)/C=C/C=C/c3ccc(C(F)(F)F)cc3)ccc2N1C | 40 | 11.9 nM | Epidermal thickness (Mus musculus [8]): 2; Epidermal thickness (Mus musculus [9]): 1; Epidermal thickness (Mus musculus [10]): 1; Epidermal thickness (Mus musculus [11]): 1; Epidermal thickness (Mus musculus [12]): 1; Epidermal thickness (Mus musculus [13]): 1; Epidermal thickness (Mus musculus [14]): 1; Epidermal thickness (Mus musculus [15]): 2; Epidermal thickness (Mus musculus [16]): 1; Epidermal thickness (Mus musculus [17]): 3 |
| CC(C)[C@H]1C(=O)N[C@H](CO)Cc2cc(NC(=O)/C=C/C=C/c3ccc(/C=C/C(F)(F)C(F)(F)C(F)(F)C(F)(F)C(F)(F)C(F)(F)F)cc3)ccc2N1C | 10 | 11.2 nM |  |
| CC(C)[C@H]1C(=O)N[C@H](CO)Cc2cc(NC(=O)CCCCc3cc(C(F)(F)F)cc(C(F)(F)F)c3)ccc2N1C | 0 | 7.8 nM |  |
| C/C=C/C=C/C(=O)Nc1ccc2c(c1)C[C@@H](CO)NC(=O)[C@H](C(C)C)N2C | 10 | 1970 nM |  |
| CCCCCC(=O)Nc1ccc2c(c1)C[C@@H](CO)NC(=O)[C@H](C(C)C)N2C | 30 |  |  |
| CC(C)[C@H]1C(=O)N[C@H](CO)Cc2cc(NC(=O)CCCCc3ccccc3)ccc2N1C | 30 | 34.2 nM |  |
